Data as given in PubChem BioAssay.
Results filed as inconclusive are left out. Active and inactive are the calls of the source.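 How the source made its calls, unless noted: active means inhibition over a set limit, the all-compound mean plus 3 SD, in both replicate runs; inconclusive means over that limit in just one replicate run; inactive means at or under that limit in both runs.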

What was measured:
[1] = S. cerevisiae growth inhibition in permissive medium (OD615), pilot counter-assay for S. cerevisiae lifespan shortening project, permissive growth control (AID 705;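 active means growth inhibition above 25% in both replicates, a cutoff set 3 SD above the mean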); details: OD615, 24 h, at 10 µM, hits give high values
Method in brief: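 Material: engineered DeaD yeast; compound dosing: one dose 10 µM, DMSO 0.25% final; measure: yeast growth inhibition indicated by reduced 24 h OD615; detection: OD615 turbidity read; incubation: cells pre-grown 4 h, then 24 h compound exposure, 30 °C humidified; medium: permissive synthetic complete medium with raffinose and galactose carbon sources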

[2] = S. cerevisiae growth inhibition in restrictive medium, OD615, pilot screen, restrictive growth control, yeast lifespan reduction project (AID 706;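 active means growth inhibition above a set limit, 3 SD over mean compound inhibition, in both replicates, cut at about 43% in these data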;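 further: modified DeaD lifespan yeast strain shifted to restrictive glucose medium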); details: OD615, 48 h, at 10 µM, hits give high values
Method in brief: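 material = engineered S. cerevisiae DeaD strain | medium = glucose-based CSMM-D restrictive medium | times = 4 h pre-incubation, 48 h exposure at 30 °C | technique = OD615 absorbance reading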

[3] = doxorubicin toxicity protection in MRP-1 cells – H69AR cells, CellTiter-Glo, duplicate, MRP-1 activator project, pilot screen (AID 807;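 active means viability increase at or above a cutoff of the median across tested compounds plus 3 SD, cut at about 8.5% in these data, passing the limit was not always enough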;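 further: compound pretreatment 18-22 h then 72 h combined with doxorubicin; 0% = doxorubicin alone and 100% = vehicle without doxorubicin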); details: H69AR viability with doxorubicin, CellTiter-Glo luminescence; at 10 µM; hits give high values
[4] = viability of HCT116 without oncogenic beta-catenin – human colon tumor cells, pilot screen (AID 823;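 active means cell viability at or below a set limit in both duplicate runs, the limit being the all-compound median minus 4 SD, cut at about 23% in these data, passing the limit was not always enough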;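 further: 0% = wells killed by 20 µM Hyamine and 100% = untreated DMSO cell wells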); details: HCT116 beta-catenin knockout viability, CellTiter-Glo, 60 h; at 10 µM; hits give low values
[5] = viability of PTEN-null HCT116 cells – cell-based, HCT116 clonal line, CellTiter-Glo, pilot screen (AID 824;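 active means viability at or below 27.92% in each of two runs, the all-compound median minus 4 SD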;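 further: 0% = 20 µM Hyamine control and 100% = vehicle cell control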); details: HCT116 PTEN-deleted viability, 60 h, at 10 µM, hits give low values
[6] = RAM pathway blockade in budding yeast – dse1pr::URA3 reporter, 5-FOA selection, pilot screen (AID 869);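 further: 0% = DMSO wells with no growth and 100% = 10 µM 1-NA-PP1 with full growth; RAM network block rescues cells from 5-FOA so hits raise OD615 growth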; details: S. cerevisiae dse1pr::URA3 5-FOA growth, OD615, 2 d; at 10 µM; hits give high values; strain carries analog-sensitive mutant Cbk1 kinase
[7] = RAM signaling pathway blockade in yeast – S. cerevisiae, Pdr1DBD-CYC8 efflux-inhibited sensitized strain, primary screen (AID 1298;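 active means RAM network inhibition above 8.4% in each of two replicates, 3 SD over the compound average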;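 further: 0% = DMSO untreated cells without growth and 100% = 10 µM 1-NA-PP1 full growth; higher means more yeast growth rescued from 5-FOA killing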); details: S. cerevisiae cbk1-as DSE1-URA3 strain, 5-FOA growth OD615, 2 d; at 50 µM; hits give high values

Cc1cccc(N2CCN(c3nc4ccc(Cl)cc4n4cnnc34)CC2)c1C
inactive: growth inhibition [1] -17.7% | growth inhibition [2] -14.7% | viability increase [3] -8.78% | inhibition [6] -0.44% | RAM network inhibition [7] -0.95%
active: viability [4] 2.03% | viability [5] 1.75%

CCOC(=O)c1ccc(NC(=O)C2C3C=CC(C3)C2C(=O)O)cc1 (configuration not stated)
inactive: growth inhibition [1] 5.27% | growth inhibition [2] 5.33% | viability increase [3] 0.55% | viability [4] 98.5% | viability [5] 106% | inhibition [6] 0.29% | RAM network inhibition [7] 1.09%

O=C(O)CCCC(=O)Nc1c(F)c(F)c(F)c(F)c1F
inactive: growth inhibition [1] -5.5% | growth inhibition [2] -6.27% | viability increase [3] -1.85% | viability [4] 90.4% | viability [5] 94.4% | inhibition [6] 0.175% | RAM network inhibition [7] -0.87%

CN(C(=O)c1ccccc1C(=O)c1ccccc1)C1CCS(=O)(=O)C1 (configuration not stated)
inactive: growth inhibition [1] -8.28% | growth inhibition [2] 3.21% | viability increase [3] -1.54% | viability [4] 96.6% | viability [5] 95.4% | inhibition [6] -0.06% | RAM network inhibition [7] 1.85%

COCCNC(=O)c1cc2c(=O)n3cccc(C)c3nc2n1C
inactive: growth inhibition [1] -9.01% | growth inhibition [2] -20.7% | viability increase [3] -5.8% | viability [4] 34.3% | viability [5] 33.9% | inhibition [6] 1.85% | RAM network inhibition [7] 3.01%

CCCOC(=O)c1ccc(NC(=O)c2ccoc2C)cc1
inactive: growth inhibition [1] -3.79% | growth inhibition [2] 1.33% | viability increase [3] 0.94% | viability [4] 75.5% | viability [5] 78% | inhibition [6] 2.72% | RAM network inhibition [7] 4.37%

Cc1ccc(NC(=O)Cn2cc3c(n2)CCC(C)C3)cc1 (configuration not stated)
inactive: growth inhibition [1] -1.07% | growth inhibition [2] 2.22% | viability increase [3] 0.37% | viability [4] 106% | viability [5] 88.6% | inhibition [6] 0.39% | RAM network inhibition [7] 1.64%

Cc1cc(N2CCN(C3CCCCC3)CC2)n2nc(C)nc2n1
inactive: growth inhibition [1] 5.17% | growth inhibition [2] 4.13% | viability increase [3] -2.07% | viability [4] 93.5% | viability [5] 96.2% | inhibition [6] 2.16% | RAM network inhibition [7] 5.03%

Cc1ccc(-n2ncc3c(=O)n(CC(=O)NCc4ccco4)cnc32)cc1C
inactive: growth inhibition [1] -5.52% | growth inhibition [2] -6.3% | viability increase [3] -5.18% | viability [4] 74.4% | viability [5] 56.4% | inhibition [6] 2.71% | RAM network inhibition [7] 1.9%

CC(Cc1c[nH]c2ccccc12)NC(=O)C1CCCNC1=O (configuration not stated)
inactive: growth inhibition [1] -5.75% | growth inhibition [2] 8.45% | viability increase [3] -0.46% | viability [4] 99.4% | viability [5] 103% | inhibition [6] 1.27% | RAM network inhibition [7] 0.66%

CCOC(=O)N(C)OC(=O)Nc1ccc(Cl)c(Cl)c1
inactive: growth inhibition [1] -17.1% | growth inhibition [2] -20.5% | viability increase [3] -0.16% | viability [4] 95.6% | viability [5] 90.8% | inhibition [6] 0.52% | RAM network inhibition [7] 5.93%

CCSC(C)CC1CC(=O)CC(=O)C1 (configuration not stated)
inactive: growth inhibition [1] -11.7% | growth inhibition [2] 6.03% | viability increase [3] 0.29% | viability [4] 94% | viability [5] 89.9% | inhibition [6] 1.39% | RAM network inhibition [7] 2.13%

CN(C)CCNC(=O)c1cc2cc(Br)ccc2oc1=O
inactive: growth inhibition [1] -22.2% | growth inhibition [2] -8.59% | viability increase [3] -2.26% | viability [4] 81.6% | viability [5] 84.5% | inhibition [6] 0.755% | RAM network inhibition [7] 2.26%

Cc1cccc(NC(=O)c2ccc(S(=O)(=O)N(C)C)cc2)c1
inactive: growth inhibition [1] -8.26% | growth inhibition [2] -8.44% | viability increase [3] -3.61% | viability [4] 106% | viability [5] 100% | inhibition [6] 2.24% | RAM network inhibition [7] 1.69%

Cc1cccc(-n2ncc3c(NCCc4ccc(S(N)(=O)=O)cc4)ncnc32)c1
inactive: growth inhibition [1] 2.13% | growth inhibition [2] 1.53% | viability increase [3] -2.67% | viability [4] 88.8% | viability [5] 82% | inhibition [6] 1.27% | RAM network inhibition [7] 4.84%

Cc1c(NC(=O)c2ccc3c(c2)OCO3)cccc1-c1nc2ncccc2o1
inactive: growth inhibition [1] -9.32% | growth inhibition [2] -13.2% | viability increase [3] -1.14% | viability [4] 102% | viability [5] 95.3% | inhibition [6] 2.48% | RAM network inhibition [7] 3.92%

CCC(=O)Nc1ccc(C(=O)n2nc(C)cc2C)cc1
inactive: growth inhibition [1] 15.8% | growth inhibition [2] 7.33% | viability increase [3] -2.24% | viability [4] 103% | viability [5] 98.9% | inhibition [6] 1.12% | RAM network inhibition [7] -0.72%

CCc1ccc(C2CC(c3ccc(C)cc3)n3nc(N)nc3N2)cc1 (configuration not stated)
inactive: growth inhibition [1] 5.21% | growth inhibition [2] 24.1% | viability increase [3] 0.11% | viability [4] 101% | viability [5] 107% | inhibition [6] 1.35% | RAM network inhibition [7] 8.9%

CC(C)n1c(SCc2ccccc2F)nc2c1c(=O)n(C)c(=O)n2C
inactive: growth inhibition [1] -11.3% | growth inhibition [2] -1.82% | viability increase [3] -1.77% | viability [4] 82.7% | viability [5] 76.5% | inhibition [6] 1.15% | RAM network inhibition [7] 5.87%

COc1ccc(CNc2nc3c(c(=O)[nH]c(=O)n3C)n2Cc2ccccc2C)cc1
inactive: growth inhibition [1] -14.8% | growth inhibition [2] -13.7% | viability increase [3] -4.3% | viability [4] 96.2% | viability [5] 89.5% | inhibition [6] 2.08% | RAM network inhibition [7] 2.1%

Cc1cc(=S)n(-c2ccccc2)n1C
inactive: growth inhibition [1] 1.78% | growth inhibition [2] 7.75% | viability increase [3] -0.34% | viability [4] 102% | viability [5] 95.4% | inhibition [6] 1.21% | RAM network inhibition [7] 0.45%

COc1ccccc1-n1c(=O)[nH]c2c(C(N)=O)nc(C3CCCCC3)nc21
inactive: growth inhibition [1] -7.19% | growth inhibition [2] -5.21% | viability increase [3] -3.33% | viability [4] 94.7% | viability [5] 77.5% | inhibition [6] 1.55% | RAM network inhibition [7] 2.69%

Clc1ccc(-c2noc(COc3ccccc3)n2)cc1
inactive: growth inhibition [1] -3.93% | growth inhibition [2] 14.3% | viability increase [3] 2.15% | viability [4] 101% | viability [5] 95.6% | inhibition [6] 0.745% | RAM network inhibition [7] 9.14%

CC1(C)Cc2c(sc3c2c(=N)n(Cc2ccco2)c(=O)n3Cc2ccc(Cl)cc2)CO1
inactive: growth inhibition [1] -1.16% | growth inhibition [2] 6.14% | viability increase [3] -4.55% | viability [4] 79.9% | viability [5] 70.6% | inhibition [6] 1.69% | RAM network inhibition [7] 4.49%

CCSc1nnc(Cc2cc(=O)[nH]c(=O)[nH]2)n1-c1cccc(C)c1
inactive: growth inhibition [1] -8.16% | growth inhibition [2] -4.58% | viability increase [3] -1.79% | viability [4] 105% | viability [5] 94.3% | inhibition [6] 1.77% | RAM network inhibition [7] 0.26%

Cc1cc(=O)oc2cc(OCC(O)CN3CCN(c4ccc(F)cc4)CC3)ccc12 (configuration not stated)
inactive: growth inhibition [1] -10.4% | growth inhibition [2] -2.92% | viability increase [3] -0.12% | viability [4] 74.5% | viability [5] 80.8% | inhibition [6] 0.85% | RAM network inhibition [7] -0.18%

Cc1cc(OC2CCCCC2)nc(-c2ccccc2O)n1
inactive: growth inhibition [1] -21.5% | growth inhibition [2] -17.2% | viability increase [3] -0.33% | viability [4] 87% | viability [5] 81.5% | inhibition [6] 1.9% | RAM network inhibition [7] 12.3%

CCOc1cc(CN2CCN(c3cccc(C(F)(F)F)c3)CC2)ccc1O
inactive: growth inhibition [1] -9.48% | growth inhibition [2] -4.3% | viability increase [3] -5.3% | viability [4] 82.7% | viability [5] 82.9% | inhibition [6] 1.4% | RAM network inhibition [7] 0.97%

O=C(NCC1COc2ccccc2O1)C1CCCN(S(=O)(=O)c2cccc3cccnc23)C1 (configuration not stated)
inactive: growth inhibition [1] -2.58% | growth inhibition [2] -19.5% | viability increase [3] 0.43% | viability [4] 71.8% | viability [5] 72.9% | inhibition [6] 2.7% | RAM network inhibition [7] 3.24%

O=C1CCCC(O)=C1C1C2=C(CCCC2=O)Oc2ccccc21 (configuration not stated)
inactive: growth inhibition [1] -12.6% | growth inhibition [2] -10.5% | viability increase [3] -5.35% | viability [4] 91.6% | viability [5] 90.1% | inhibition [6] 2.33% | RAM network inhibition [7] 3.55%

COc1cccc(NC(=O)Cn2cnc3sc(C)c(S(=O)(=O)N4CCN(C)CC4)c3c2=O)c1
inactive: growth inhibition [1] -17.7% | growth inhibition [2] -24.1% | viability increase [3] -1.93% | viability [4] 89% | viability [5] 83.2% | inhibition [6] 1.76% | RAM network inhibition [7] 1.09%

COc1ccc(NC(=O)c2c(-c3ccccc3)noc2C)c(OC)c1
inactive: growth inhibition [1] -16% | growth inhibition [2] -30.3% | viability increase [3] -1.79% | viability [4] 97.4% | viability [5] 92.6% | inhibition [6] 0.895% | RAM network inhibition [7] 3.75%

CC(O)Cc1nsc(NC(=O)c2cccs2)n1 (configuration not stated)
inactive: growth inhibition [1] -11.4% | growth inhibition [2] -8.99% | viability increase [3] -0.55% | viability [4] 104% | viability [5] 100% | inhibition [6] 0.84% | RAM network inhibition [7] 0.26%

CCn1cc(S(=O)(=O)CC(=O)Nc2ccc3c(c2)OCCO3)c2ccccc21
inactive: growth inhibition [1] -12.1% | growth inhibition [2] -19.9% | viability increase [3] 0.14% | viability [4] 101% | viability [5] 95.3% | inhibition [6] 2.54% | RAM network inhibition [7] 9.35%

CC1CCc2nc3ccc(S(=O)(=O)N4CCC(C(=O)NC5CCCC5)CC4)cc3c(C(=O)O)c2C1 (configuration not stated)
inactive: growth inhibition [1] -0.78% | growth inhibition [2] 10.5% | viability increase [3] -2.1% | viability [4] 94.8% | viability [5] 95.4% | inhibition [6] 1.08% | RAM network inhibition [7] 3.59%

O=C(NCc1cccnc1)c1cccc(S(=O)(=O)N2CCOCC2)c1
inactive: growth inhibition [1] -7.59% | growth inhibition [2] 1.51% | viability increase [3] 0.32% | viability [4] 103% | viability [5] 101% | inhibition [6] 1.6% | RAM network inhibition [7] 0.62%
